Data: PMC9946004 (Infection and Drug Resistance, 2023)
Values after ≈ are worked out from the molar mass of the structure shown.

What was measured:
Assay in all cases: MIC by broth microdilution
Type in all cases: cell-based
Conditions in all cases: Staphylococcus aureus
[1] = tested on: S. aureus 18-W27-73 (MRSA)
Outline: (§1)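 Broth microdilution per CLSI 2018 in Mueller–Hinton broth, in triplicate. Inoculum was 5×10^5 CFU/mL, incubated 20 h at 37 °C. MIC was the lowest concentration with no visible growth. ATCC29213 served as the quality-control strain.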

[2] = tested on: S. aureus ATCC29213
Outline: as §1

[3] = tested on: S. aureus 18-W26-14 (MRSA)
Outline: as §1

CC(=O)NC[C@H]1CN(c2ccc(N3CCOCC3)c(F)c2)C(=O)O1 [Linezolid, linezolid] was tested, and the MIC [1] was 2 µg/mL (≈ 5.93 µM), the MIC [2] was 2 µg/mL (≈ 5.93 µM) and the MIC [3] was 4 µg/mL (≈ 11.9 µM).
For CN[C@H](CC(C)C)C(=O)N[C@H]1C(=O)N[C@@H](CC(N)=O)C(=O)N[C@H]2C(=O)N[C@H]3C(=O)N[C@H](C(=O)N[C@H](C(=O)O)c4cc(O)cc(O)c4-c4cc3ccc4O)[C@H](O)c3ccc(c(Cl)c3)Oc3cc2cc(c3O[C@@H]2O[C@H](CO)[C@@H](O)[C@H](O)[C@H]2O[C@H]2C[C@](C)(N)[C@H](O)[C@H](C)O2)Oc2ccc(cc2Cl)[C@H]1O [Vancomycin, vancomycin], the MIC [1] was 1 µg/mL (≈ 0.69 µM), the MIC [2] was 1 µg/mL (≈ 0.69 µM) and the MIC [3] was 2 µg/mL (≈ 1.38 µM).
